Active and inactive are the calls of the source. No cut-off for these calls is given here.
How the values were obtained:
[1] = tested on: Mus musculus; assay: Percent reduction in area under glucose tolerance curve (AUC) was determined at 10 umol/kg dose of diet in mice; IA = No significant activity; assay type: functional, organism-based
In short: (§1)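 C57 Bl/6 ob/ob mice, 9–10 weeks old at purchase, 6–8 per group, kept at 26 ± 2 °C on a 12 h light/dark cycle. Compound was mixed into powdered diet, given fresh daily for 8 days. Mice were then fasted 5 h and given oral glucose 3 g/kg. Tail blood glucose was measured at 0, 45, 90 and 135 min by hexokinase/G6PDH. Read-out is % AUC reduction vs controls (trapezoid rule), Student's t-test.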

[2] = tested on: Mus musculus; assay: Percent reduction in area under glucose tolerance curve at 100 uM/kg dose in diet of mice.; assay type: functional; in short: as §1
[3] = tested on: Mus musculus; assay: Percent reduction in area under glucose tolerance curve (AUC) was determined at 30 umol/kg dose of diet in mice; IA = No significant activity; assay type: functional, organism-based; in short: as §1
[4] = tested on: Mus musculus; assay: Percent reduction in area under glucose tolerance curve (AUC) was determined at 30 umol/kg dose of diet in mice; assay type: functional; in short: as §1
[5] = tested on: Mus musculus; assay: Percent reduction in area under glucose tolerance curve at 300 uM/kg dose in diet of mice.; assay type: functional; in short: as §1
[6] = tested on: Mus musculus; assay: Percent reduction in area under glucose tolerance curve (AUC) was determined at 300 umol/kg dose of diet in mice; IA = No significant activity; assay type: functional, organism-based; in short: as §1
[7] = tested on: Mus musculus; assay: Percent reduction in area under glucose tolerance curve (AUC) was determined at 10 umol/kg dose of diet in mice; assay type: functional; in short: as §1
[8] = tested on: Mus musculus; assay: Percent reduction in area under glucose tolerance curve (AUC) was determined at 3 umol/kg dose of diet in mice; IA = No significant activity; assay type: functional, organism-based; in short: as §1
[9] = tested on: Mus musculus; assay: Percent reduction in area under glucose tolerance curve (AUC) was determined at 1000 umol/kg dose of diet in mice; assay type: functional; in short: as §1
[10] = organism: Mus musculus; assay: No significant effect dose level on blood hemoglobin.; assay type: functional
In short: (§2)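 Blood hemoglobin content was measured in C57 Bl/6 ob/ob mice after 8 days of compound given by dietary admixture. The value is the highest dose (µmol/kg of diet) with no significant reduction in blood hemoglobin.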

[11] = organism: Mus musculus; assay: Antihyperglycemic potency dose producing approximately 25% reduction in area under glucose tolerance curve; assay type: functional; in short: as §1
[12] = tested on: Mus musculus; assay: Percent reduction in area under glucose tolerance curve (AUC) was determined at 3 umol/kg dose of diet in mice; assay type: functional; in short: as §1
[13] = tested on: Mus musculus; assay: Percent reduction in area under glucose10 umol/kg dose of diet in mice; assay type: functional; in short: as §1
[14] = Selectivity ratio for Antihyperglycemic potency dose and No significant effect dose; assay type: functional
[15] = tested on: Mus musculus; assay: Percent reduction in area under glucose tolerance curve (AUC) was determined at 100 umol/kg dose of diet in mice; IA = No significant activity; assay type: functional, organism-based; in short: as §1
[16] = tested on: Mus musculus; assay: Percent reduction in area under glucose tolerance curve (AUC) was determined at 3000 umol/kg dose of diet in mice; assay type: functional; in short: as §1
[17] = organism: Mus musculus; assay: No significant effect dose level on blood hemoglobin; assay type: functional; in short: as §2

With `CN(CCOc1ccc(CC2SC(=O)NC2=O)cc1)c1cnccn1` (stereo unspecified) the Reduction [1] was “Not significant” and the Reduction [2] was 46%.

With `CN(CCOc1ccc(CC2SC(=O)NC2=O)cc1)c1nc(-c2ccccc2)cs1` (stereo unspecified) the Reduction [3] was “Not significant” and the Reduction [2] was 34%.

`O=C1NC(=O)C(Cc2ccc(OCCNc3ncccn3)cc2)S1` (stereo unspecified) gave a Reduction [4] of 15%.

In the case of `CN(CCOc1ccc(/C=C2\SC(=O)NC2=O)cc1)c1ccccn1`, the Reduction [3] is reported as “inactive” and the Reduction [5] is reported as 47%.

For `O=C(NCCOc1ccc(CC2SC(=O)NC2=O)cc1)Nc1ccc(Cl)cc1` (stereo unspecified), the Reduction [6] was “Not significant”.

In the case of `CN(CCOc1ccc(CC2SC(=O)NC2=O)cc1)c1ncccc1Cl` (stereo unspecified), the Reduction [4] is reported as 15% and the Reduction [5] is reported as 40%.

For `CN(CCOc1ccc(CC2SC(=O)NC2=O)cc1)/C(=N/c1ccccc1)NC#N` (stereo unspecified), the Reduction [6] was “Not significant”.

In the case of `CN(CCOc1ccc(CC2SC(=O)NC2=O)cc1)c1ncc(-c2ccccc2)o1` (stereo unspecified), the Reduction [4] is reported as 22% and the Reduction [7] is reported as 20%.

In the case of `CN(CCOc1ccc(CC2SC(=O)NC2=O)cc1)c1nc2ccccc2s1` (stereo unspecified), the Reduction [8] is reported as “Not significant”, the Reduction [5] is reported as 66% and the Reduction [7] is reported as 36%. It also gave a Reduction [2] of 51%.

For `CN(CCOc1ccc(CC2OC(=O)NC2=O)cc1)c1nc2ccccc2o1` (stereo unspecified), the Reduction [9] was 52%, the Reduction [3] was “Not significant” and the Reduction [5] was 41%. For the same compound, the Reduction [2] was 23%.

Work on `CN(CCOc1ccc(CC2SC(=O)NC2=O)cc1)c1ccccn1` (stereo unspecified) [ROSIGLITAZONE] yielded a Dose [10] of 300 µM/kg, a Dose [11] of 3 µM/kg and a Reduction [12] of 17%. For the same compound, the Reduction [4] was 41%, the Reduction [5] was 61% and the Reduction [13] was 31%. The Reduction [2] was 56% and the Selectivity ratio [14] was 100.

In the case of `CCc1ccc(CCOc2ccc(CC3SC(=O)NC3=O)cc2)nc1` (stereo unspecified) [PIOGLITAZONE], the Reduction [15] is reported as “inactive”, the Reduction [9] is reported as 62% and the Reduction [5] is reported as 35%. The Reduction [16] was 63%.

`CN(CCOc1ccc(CC2SC(=O)NC2=O)cc1)C(=O)Nc1ccccc1` (stereo unspecified) gave a Reduction [5] of 27%.

With `CN(CCOc1ccc(CC2[Se]C(=O)NC2=O)cc1)c1nc2ccccc2o1` (stereo unspecified) the Reduction [1] was “Not significant” and the Reduction [2] was 45%.

In the case of `CC(C)N(CCOc1ccc(CC2SC(=O)NC2=O)cc1)c1nc2ccccc2o1` (stereo unspecified), the Reduction [2] is reported as 20%.

With `CN(CCOc1ccc(CC2SC(=O)NC2=O)cc1)c1nccs1` (stereo unspecified) the Reduction [1] was “Not significant” and the Reduction [2] was 58%.

For `O=C(NCCOc1ccc(CC2SC(=O)NC2=O)cc1)Nc1ccc(Cl)c(Cl)c1` (stereo unspecified), the Reduction [6] was “Not significant”.

With `CC1(COc2ccc(CC3SC(=O)NC3=O)cc2)CCCCC1` (stereo unspecified) [CIGLITAZONE] the Reduction [6] was “inactive” and the Reduction [16] was 41%.

Compound `CC(=O)N(CCOc1ccc(CC2SC(=O)NC2=O)cc1)c1ncccn1` (stereo unspecified) has a Reduction [4] of 19%.

With `Cc1sc(N(C)CCOc2ccc(CC3SC(=O)NC3=O)cc2)nc1-c1ccccc1` (stereo unspecified) the Reduction [4] was 20%, the Reduction [1] was “Not significant” and the Reduction [2] was 37%.

With `Cc1c(C)c2c(c(C)c1O)CCC(C)(COc1ccc(CC3SC(=O)NC3=O)cc1)O2` (stereo unspecified) [TROGLITAZONE] the Dose [17] was 600 µM/kg, the Dose [11] was 400 µM/kg and the Reduction [15] was “inactive”. The Reduction [5] was 20%, the Selectivity ratio [14] was 1.5 and the Reduction [16] was 48%.

Work on `CN(CCOc1ccc(/C=C2\SC(=O)NC2=O)cc1)c1nc2ccccc2o1` yielded a Reduction [5] of 30%.

With `Cc1ccc(N(C)CCOc2ccc(CC3SC(=O)NC3=O)cc2)nc1` (stereo unspecified) the Reduction [4] was 18%, the Reduction [5] was 35% and the Reduction [2] was 19%.

For `CN(CCOc1ccc(CC2SC(=O)NC2=O)cc1)c1ccc([N+](=O)[O-])cn1` (stereo unspecified), the Reduction [3] was “Not significant”.

In the case of `Cc1nc(N(C)CCOc2ccc(CC3SC(=O)NC3=O)cc2)sc1C` (stereo unspecified), the Reduction [4] is reported as 47% and the Reduction [1] is reported as “Not significant”.

In the case of `Cc1ccnc(N(C)CCOc2ccc(CC3SC(=O)NC3=O)cc2)c1` (stereo unspecified), the Reduction [8] is reported as “Not significant”, the Reduction [4] is reported as 34% and the Reduction [5] is reported as 41%.

For `O=C(NCCOc1ccc(CC2SC(=O)NC2=O)cc1)Nc1ccccc1` (stereo unspecified), the Reduction [9] was 58% and the Reduction [2] was 21%.

With `CN(CCCOc1ccc(CC2SC(=O)NC2=O)cc1)c1nc2ccccc2o1` (stereo unspecified) the Reduction [15] was “inactive” and the Reduction [5] was 32%.
